Laboratory results reported in PubChem BioAssay.
Records with an inconclusive call do not appear.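 Rule for the calls, unless noted: active = inhibition over a set limit, the all-compound mean plus 3 SD, in both replicate runs; inconclusive = over that limit in just one replicate run; inactive = at or under that limit in both runs.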

What was measured:
[1] = OD615 S. cerevisiae growth inhibition, permissive medium, pilot counter-assay, permissive growth control for S. cerevisiae lifespan shortening project (AID 705;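 active = growth inhibition above 25% in both replicates, a cutoff set 3 SD above the mean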); conditions: OD615, 24 h, at 10 µM, hits give high values
How it was run: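 System – S. cerevisiae with engineered DeaD lifespan system · Buffer or medium – SC raffinose/galactose permissive medium · Schedule – cells pre-grown 4 h, then 24 h compound exposure, 30 °C humidified · Technique – culture turbidity as optical density at 615 nm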

[2] = Restrictive medium S. cerevisiae growth inhibition, OD615, pilot screen of yeast lifespan reduction project, restrictive growth control (AID 706;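 active = growth inhibition above a set limit, 3 SD over mean compound inhibition, in both replicates, cut at about 43% in these data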;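 note: modified DeaD lifespan yeast strain shifted to restrictive glucose medium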); conditions: OD615, 48 h, at 10 µM, hits give high values
How it was run: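 Material: engineered S. cerevisiae DeaD strain / Medium: glucose-based CSMM-D restrictive medium / Compound: single dose of 10 µM compound final, 0.25% DMSO / Timing: 4 h pre-incubation, 48 h exposure at 30 °C / Technique: OD615 absorbance reading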

[3] = viability gain of MRP-1-high H69AR cells under doxorubicin, pilot screen, MRP-1 activator project, CellTiter-Glo, duplicate (AID 807;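 active = viability increase at or above a cutoff of the median across tested compounds plus 3 SD, cut at about 8.5% in these data, passing the limit was not always enough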;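 note: compound pretreatment 18-22 h then 72 h combined with doxorubicin; 0% = doxorubicin alone and 100% = vehicle without doxorubicin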); conditions: H69AR viability with doxorubicin, CellTiter-Glo luminescence; at 10 µM; hits give high values
[4] = growth suppression of beta-catenin knockout HCT116, pilot screen, human colon tumor cells (AID 823;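 active = cell viability at or below a set limit in both duplicate runs, the limit being the all-compound median minus 4 SD, cut at about 23% in these data, passing the limit was not always enough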;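 note: 0% = wells killed by 20 µM Hyamine and 100% = untreated DMSO cell wells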); conditions: CellTiter-Glo, 60 h, at 10 µM, hits give low values
[5] = growth suppression of PTEN-deleted HCT116, pilot screen, cell-based, HCT116 clonal line, CellTiter-Glo (AID 824;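 active = viability at or below 27.92% in each of two runs, the all-compound median minus 4 SD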;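 note: 0% = 20 µM Hyamine control and 100% = vehicle cell control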); conditions: 60 h, at 10 µM, hits give low values
[6] = inhibitors of the yeast RAM network, pilot screen, dse1pr::URA3 reporter, 5-FOA selection (AID 869);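 note: 0% = DMSO wells with no growth and 100% = 10 µM 1-NA-PP1 with full growth; RAM network block rescues cells from 5-FOA so hits raise OD615 growth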; conditions: S. cerevisiae dse1pr::URA3 5-FOA growth, OD615, 2 d; at 10 µM; hits give high values; strain carries analog-sensitive mutant Cbk1 kinase
[7] = RAM signaling pathway blockade in yeast – S. cerevisiae, Pdr1DBD-CYC8 efflux-inhibited sensitized strain, primary screen (AID 1298;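 active = RAM network inhibition above 8.4% in each of two replicates, 3 SD over the compound average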;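 note: 0% = DMSO untreated cells without growth and 100% = 10 µM 1-NA-PP1 full growth; higher means more yeast growth rescued from 5-FOA killing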); conditions: S. cerevisiae cbk1-as DSE1-URA3 strain, 5-FOA growth OD615, 2 d; at 50 µM; hits give high values

O=C(CSc1nnc(Cn2c(=O)sc3ccccc32)n1-c1ccccc1)N1CCCCCC1
inactive: growth inhibition [1] -11.3% | growth inhibition [2] -4.95% | viability increase [3] -2.95% | viability [4] 91.7% | viability [5] 81.7% | inhibition [6] 2.22% | RAM network inhibition [7] 6.65%

Cc1ccc(S(=O)(=O)NCc2ccco2)cc1C
inactive: growth inhibition [1] -1.9% | growth inhibition [2] -6.06% | viability increase [3] -3.83% | viability [4] 100% | viability [5] 97.2% | inhibition [6] 0.075% | RAM network inhibition [7] 2.42%

CCCc1n[nH]c2c1C(=O)CC(C)(C)C2
inactive: growth inhibition [1] -9.08% | growth inhibition [2] -9.82% | viability increase [3] -1.76% | viability [4] 95.6% | viability [5] 102% | inhibition [6] 0.98% | RAM network inhibition [7] 2.76%

CNc1nc(SCC(=O)OC)nc(N2CCOCC2)n1
inactive: growth inhibition [1] -11.7% | growth inhibition [2] -14.8% | viability increase [3] -1.78% | viability [4] 93.9% | viability [5] 89.3% | inhibition [6] 1.14% | RAM network inhibition [7] 3.47%

CNc1oc(C)nc1S(=O)(=O)c1ccccc1
inactive: growth inhibition [1] -13.1% | growth inhibition [2] -7.71% | viability increase [3] -0.15% | viability [4] 99.9% | viability [5] 98.1% | inhibition [6] 1.98% | RAM network inhibition [7] 0.25%

COc1cccc(C2NC(C)(C(=O)O)C3C(=O)N(C(C)C)C(=O)C23)c1O (configuration not stated)
inactive: growth inhibition [1] 2.59% | growth inhibition [2] 1.56% | viability increase [3] -1.19% | viability [4] 91.5% | viability [5] 91.3% | inhibition [6] 1.82% | RAM network inhibition [7] 2.7%

CCCn1c(CN2CCN(C(=O)OCC)CC2)nc2c1c(=O)n(C)c(=O)n2C
inactive: growth inhibition [1] -3.08% | growth inhibition [2] 1.72% | viability increase [3] -2.59% | viability [4] 92.3% | viability [5] 86.5% | inhibition [6] 0.325% | RAM network inhibition [7] 2.5%

Cc1ccc(-n2c(C)cc(C(=O)OCC(=O)N(C)C3CCS(=O)(=O)C3)c2C)cc1 (configuration not stated)
inactive: growth inhibition [1] -15.9% | growth inhibition [2] -17.3% | viability increase [3] -1.95% | viability [4] 91.7% | viability [5] 91.1% | inhibition [6] 0.955% | RAM network inhibition [7] 8.11%

N#CC1=C(SCc2ccccc2)NC(=O)CC1c1ccc(O)cc1 (configuration not stated)
inactive: growth inhibition [1] -12.2% | growth inhibition [2] -15.2% | viability increase [3] -2.66% | viability [4] 98.2% | viability [5] 96.6% | inhibition [6] 0.67% | RAM network inhibition [7] 1.25%

O=C(c1ccco1)c1cn[nH]c1-c1ccc(Cl)cc1O
inactive: growth inhibition [1] -6.04% | growth inhibition [2] -8.45% | viability increase [3] -2.19% | viability [4] 95.6% | viability [5] 83.4% | inhibition [6] 1.42% | RAM network inhibition [7] 0.57%

CCN1CCN(c2cc(C)c3cc(NC(=O)c4ccncc4)ccc3n2)CC1
inactive: growth inhibition [1] -8.8% | growth inhibition [2] 1.77% | viability increase [3] -4.96% | viability [4] 82.6% | viability [5] 79.5% | inhibition [6] 1.46% | RAM network inhibition [7] 1.77%

CCCS(=O)(=O)c1nc(S(=O)(=O)c2ccc(C)cc2)c(N2CCCC2)s1
inactive: growth inhibition [1] -0.655% | growth inhibition [2] 9.56% | viability increase [3] -2.03% | viability [4] 103% | viability [5] 96.3% | inhibition [6] 4.48% | RAM network inhibition [7] 10.2%

COc1cc(N)ccc1Cc1ccc(N)cc1OC
inactive: growth inhibition [1] -5.34% | growth inhibition [2] -2.19% | viability increase [3] -4.54% | viability [4] 85.9% | viability [5] 90.8% | inhibition [6] -0.06% | RAM network inhibition [7] 6.85%

CCn1c(-c2ccccc2O)n[nH]c1=S
inactive: growth inhibition [1] 1.96% | growth inhibition [2] 25.6% | viability increase [3] -0.52% | viability [4] 93.7% | viability [5] 95.4% | inhibition [6] -0.54% | RAM network inhibition [7] 0.81%

Cc1ccc(N(CC(O)CN2CCCC2)S(=O)(=O)c2ccccc2)cc1 (configuration not stated)
inactive: growth inhibition [1] -1.29% | growth inhibition [2] -3.1% | viability increase [3] -2.89% | viability [4] 94.2% | viability [5] 91.2% | inhibition [6] -0.105% | RAM network inhibition [7] 5.78%

O=C1CCCC/C1=C\Nc1ccc(Cl)cn1
inactive: growth inhibition [1] -4.26% | growth inhibition [2] 1.26% | viability increase [3] 1.58% | viability [4] 98.1% | viability [5] 95% | inhibition [6] 2.25% | RAM network inhibition [7] -1.13%

COc1ccc(-c2cn3c(C)c(C(=O)NC(C)(C)C)sc3n2)cc1
inactive: growth inhibition [1] -8.09% | growth inhibition [2] -9.73% | viability increase [3] -5.94% | viability [4] 81.5% | viability [5] 85.7% | inhibition [6] 0.645% | RAM network inhibition [7] 1.82%

CCC(O)CNc1nc(SC)nc2sc3c(c12)CCN(C)C3 (configuration not stated)
inactive: growth inhibition [1] -7.7% | growth inhibition [2] -14.2% | viability increase [3] -3.74% | viability [4] 99.2% | viability [5] 91.2% | inhibition [6] 2.08% | RAM network inhibition [7] 0.46%

CC1=CC(c2ccccc2)n2nc(NS(=O)(=O)c3ccc(C)cc3)nc2N1 (configuration not stated)
inactive: growth inhibition [1] -9.59% | growth inhibition [2] 5.79% | viability increase [3] -1.29% | viability [4] 100% | viability [5] 99.5% | inhibition [6] 0.09% | RAM network inhibition [7] 2.86%

CN(C)CCNC(=O)c1ccc(CS(=O)(=O)c2c(Cl)cccc2Cl)o1
inactive: growth inhibition [1] -2.3% | growth inhibition [2] -9.77% | viability increase [3] -1.24% | viability [4] 99.2% | viability [5] 97.6% | inhibition [6] 2.96% | RAM network inhibition [7] -1.13%

COc1ccc(OC)c(N(CC(=O)Nc2ccc3c(c2)OCCO3)S(C)(=O)=O)c1
inactive: growth inhibition [1] -6.81% | growth inhibition [2] -3.32% | viability increase [3] -2.52% | viability [4] 92.4% | viability [5] 89.8% | inhibition [6] 0.825% | RAM network inhibition [7] 3.49%

CC(Oc1ccc(Cl)cc1Cl)C(=O)NCCCN(C)C (configuration not stated)
inactive: growth inhibition [1] -0.77% | growth inhibition [2] 4.78% | viability increase [3] -2.25% | viability [4] 99.6% | viability [5] 100% | inhibition [6] 1.79% | RAM network inhibition [7] 0.78%

O=C(CC1NCCNC1=O)OCCCc1ccccc1 (configuration not stated)
inactive: growth inhibition [1] -0.955% | growth inhibition [2] -2.82% | viability increase [3] 0.07% | viability [4] 99.1% | viability [5] 99.9% | inhibition [6] 1.09% | RAM network inhibition [7] 5.29%

COc1cc(OC)cc(C(=O)NCCn2ccc3ccccc32)c1
inactive: growth inhibition [1] -5.04% | growth inhibition [2] 0.31% | viability increase [3] -3.92% | viability [4] 92.8% | viability [5] 92.3% | inhibition [6] 1.16% | RAM network inhibition [7] 7.95%

CSc1nc2sc3c(c2c(=O)n1C)CCCC3
inactive: growth inhibition [1] 7.93% | growth inhibition [2] 8.89% | viability increase [3] -0.98% | viability [4] 99.9% | viability [5] 94.7% | inhibition [6] 0.695% | RAM network inhibition [7] 3.94%

O=C(CSc1nc2c(c(=O)n1-c1ccc(Br)cc1)SCC2)NCC1CCCO1 (configuration not stated)
inactive: growth inhibition [1] -11.1% | growth inhibition [2] -8.53% | viability increase [3] -1.02% | viability [4] 97.9% | viability [5] 101% | inhibition [6] 1.69% | RAM network inhibition [7] 2.63%

Cc1ccc(/C=N/c2sc3c(c2C#N)CCC3)s1
inactive: growth inhibition [1] -1.95% | growth inhibition [2] -5.03% | viability increase [3] -0.97% | viability [4] 96.1% | viability [5] 93.8% | inhibition [6] 1.21% | RAM network inhibition [7] 7%

COc1ccc(C2C/C(=N\O)C(C)(C)O2)cc1 (configuration not stated)
inactive: growth inhibition [1] -16.5% | growth inhibition [2] -4.77% | viability increase [3] -0.83% | viability [4] 97.1% | viability [5] 93.7% | inhibition [6] 1.06% | RAM network inhibition [7] 3.9%

CNC(=O)c1cc2cc(OC)ccc2n1CCN(C)C
inactive: growth inhibition [1] -8.87% | growth inhibition [2] -16.4% | viability increase [3] -3.65% | viability [4] 92% | viability [5] 87.2% | inhibition [6] 2.31% | RAM network inhibition [7] 6.18%

CCOc1ccc(C2N(c3ccc(Cl)cc3)C(=O)C3CCCN32)cc1OC (configuration not stated)
inactive: growth inhibition [1] -2.75% | growth inhibition [2] -6.81% | viability increase [3] -1.98% | viability [4] 98.7% | viability [5] 95.8% | inhibition [6] -0.115% | RAM network inhibition [7] 5.42%

CCC(C)NC(=O)CS(=O)Cc1nc(-c2cccc(OC)c2)oc1C (configuration not stated)
inactive: growth inhibition [1] -12.5% | growth inhibition [2] -1.45% | viability increase [3] -1.45% | viability [4] 98% | viability [5] 94.5% | inhibition [6] 1.23% | RAM network inhibition [7] 4.44%

CCOC1=NC(C(=O)O)c2ccccc2/C(=C(/C)Cl)N1 (configuration not stated)
inactive: growth inhibition [1] -4.61% | growth inhibition [2] -27.8% | viability increase [3] 0.7% | viability [4] 101% | viability [5] 96.8% | inhibition [6] 0.25% | RAM network inhibition [7] 2.78%

Cc1c(C)n(CC(O)CN2CCCCCC2)c2ccccc12 (configuration not stated)
inactive: growth inhibition [1] -14.9% | growth inhibition [2] -19.6% | viability increase [3] -4.25% | viability [4] 79.6% | viability [5] 81% | inhibition [6] 2.44% | RAM network inhibition [7] 1.09%

COc1ccc(NC(=O)c2cc3ccccc3o2)cc1
inactive: growth inhibition [1] -7.97% | growth inhibition [2] 10.6% | viability increase [3] -4.64% | viability [4] 86.6% | viability [5] 75.8% | inhibition [6] 0.89% | RAM network inhibition [7] -1.4%

COc1ccc(S(=O)(=O)Cc2ccc(C(=O)N3CCC(C(N)=O)CC3)o2)cc1
inactive: growth inhibition [1] -3.35% | growth inhibition [2] 0.07% | viability increase [3] -0.31% | viability [4] 76% | viability [5] 93.5% | inhibition [6] 2.22% | RAM network inhibition [7] 4.37%

Cc1ccc(O)c(-c2cc(C(F)(F)C(F)F)nc(-c3ccccc3)n2)c1
inactive: growth inhibition [1] -21.9% | growth inhibition [2] -10.4% | viability increase [3] -5.33% | viability [4] 66.7% | viability [5] 73% | inhibition [6] 2.58% | RAM network inhibition [7] 7.06%
